Measured values taken from PubChem BioAssay AID624204 (Sanford-Burnham Center for Chemical Genomics, 2012).
In all, about 360,000 compounds went through this assay and about 770 (0.21%) were called active. The entries come from a sample that favours actives as a whole. Values without a mark were called inactive.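 Rule for the calls: active = inhibition at least 30% at 10 µM, raw YFP signal under a set limit, fluorescence ratio 0.5 to 1.5; inactive = the rest.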

Each compound was assayed against Sentrin-specific protease 1 (Homo sapiens) (UniProt Q9P0U3) (assay: human SENP1 catalytic domain inhibitors, primary screen, biochemical, FRET, uHTS (AID 624204;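 note: 0% = enzyme with DMSO and 100% = no enzyme wells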)). Details: recombinant SENP1 catalytic domain, CyPet-SUMO1-YPet FRET cleavage; at 10 µM; stronger effect = higher value.
Chain of Sentrin-specific protease 1 (Homo sapiens) (Q9P0U3 419-644 limits assumed): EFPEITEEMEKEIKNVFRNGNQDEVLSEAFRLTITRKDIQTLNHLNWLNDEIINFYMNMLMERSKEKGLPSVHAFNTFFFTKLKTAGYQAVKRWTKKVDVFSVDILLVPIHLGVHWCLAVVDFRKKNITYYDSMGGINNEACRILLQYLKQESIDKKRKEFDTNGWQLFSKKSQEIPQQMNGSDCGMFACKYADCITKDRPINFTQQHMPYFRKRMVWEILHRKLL
Outline: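 System: Recombinant human SENP1 catalytic domain, His6-tagged | Incubation: Enzyme reaction for 50 min at room temperature, dark | Medium: Tris pH 8 with BME, BSA, NP40 and catalase | Also added: 25 nM SUMO1 FRET substrate | Compound: 10 µM single point, 0.5% DMSO | Measured by: FRET fluorescence in CFP and YFP emission channels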
`COc1ccc(NC(=O)CN(C)C(=O)Cc2coc3cc(C)c(C)cc23)cc1` showed an inhibition of -6.79%.
In the case of `Cc1cccc(C)c1NC(=O)C(c1cccc2ccccc12)n1c(=O)c(-c2ccco2)nc2ccccc21` (configuration not stated), the inhibition is reported as -49.2%.
`CCCCN(C(=O)CSCC(=O)Nc1ccc(OC)cc1)c1c(N)n(CCC)c(=O)[nH]c1=O` showed an inhibition of -2.42%.
For `CCc1ccc(OC(C)C(=O)Nc2ccc(S(=O)(=O)Nc3cc(C)on3)cc2)cc1` (configuration not stated), the inhibition was 2.02%.
`CC(/C=C/C1(O)C(C)CC(=O)CC1(C)C)OC1OC(CO)C(O)C(O)C1O` (configuration not stated) showed an inhibition of -6.63%.
Compound `Cc1ccc(Cn2nnc3c(=O)[nH]c(C4CCN(S(=O)(=O)/C=C/c5ccccc5)CC4)nc32)cc1` has an inhibition of -2.14%.
For `COc1ccc(N2CCN(C(=O)c3ccc(N4CCCCS4(=O)=O)cc3)CC2)cc1`, the inhibition was -2.08%.
For `Cc1ccc(C(=O)N/N=C\c2cc(Br)c(Br)o2)cn1`, the inhibition was 41.1% (active).
Compound `CCN(C(=O)CSc1nnc2ccccn12)C1CCS(=O)(=O)C1` (configuration not stated) has an inhibition of 0.95%.
With `CCOc1ccc(-c2c(C)n([O-])c3c([n+]2=O)CCCC3)cc1` the inhibition was 0.993%.
In the case of `COC(CNC(=O)Cn1ncc2ccsc2c1=O)OC`, the inhibition is reported as 2.87%.
`N/C(=N\OC(=O)CCc1ccccc1)c1ccc(Cl)cc1` gave an inhibition of 4.15%.
With `O=C(CCNS(=O)(=O)c1cccs1)N1CCN(c2ccc(F)cc2)CC1` the inhibition was 7.35%.
In the case of `Fc1cccc(Cc2c(-c3ccc(Cl)cc3)nc3ccc(Cl)cn23)c1`, the inhibition is reported as 9.99%.
For `COC(=O)c1c(NC(=O)CN2C(=O)NC(CCc3ccccc3)C2=O)sc2c1CCCCC2` (configuration not stated), the inhibition was -3.88%.
Compound `CC(=O)N1CCOc2ccc(S(=O)(=O)N3CCN(c4cccc(C(F)(F)F)c4)CC3)cc21` has an inhibition of 2.33%.
In the case of `C=CC[C@@H](Cc1ccc(F)cc1)C(=O)OC[C@H]1CCCN1C(=O)[C@H](CC=C)CC(=O)N(CCO)Cc1ccccc1`, the inhibition is reported as 0.419%.
In the case of `CCCCn1c(-c2cccc(C)c2)nc2cc3[nH]c(=O)c(C(C)C)nc3cc21`, the inhibition is reported as -46.9%.
`CCc1nc2ccc(C(=O)Nc3cc(-c4ccccc4)ccc3OC)cn2c1N(CC)CC(=O)N(C)C` showed an inhibition of -1.8%.
With `FC(F)(F)c1ccc(-n2cn[nH]c2=S)cc1` the inhibition was -0.325%.
`COCCNc1nc2nonc2nc1N1CCCC1c1nccs1` (configuration not stated) showed an inhibition of -72.6%.
With `Cc1cccc(-c2nnc(SCC(=O)O)n2Cc2ccccc2)c1` the inhibition was 0.0319%.
Compound `O=C(Nc1ccc(F)cc1F)N1CCCN(CCOc2ccccc2)CC1` has an inhibition of -1.95%.
`CNC(=O)C[C@H]1C(=O)N(c2ccc(OC)cc2)C[C@@H]1Cc1ccccc1` showed an inhibition of 3.98%.
Compound `COc1ccc(CCNS(=O)(=O)c2cc3c(cc2C)NC(=O)CO3)cc1OC` has an inhibition of 2.06%.
`CCN1C(=O)/C(=C2\SC(N3CCCCC3)=NC2=O)c2ccccc21` was tested, and the inhibition was 1.36%.
`O=C1C=C(c2cccc(Cl)c2)C[C@@H](c2ccc(F)cc2)C1` was tested, and the inhibition was 1.33%.
